From ChEMBL document CHEMBL1141588, “Pyrrolo[2,3-a]carbazoles as potential cyclin dependent kinase 1 (CDK1) Inhibitors. Synthesis, biological evaluation, and binding mode through docking simulations” (J Med Chem, 2008)
pIC50: −log10 of the molar value. One block for each compound: values may come before it. Activity calls are given as the source filed them. The rule behind the calls is not given here.

Legend:
[1] = target: Cyclin-dependent kinase 1/cyclin B1 (Homo sapiens, UniProt P06493); test: Inhibition of CDK1/cyclin B by MESACUP assay; type: protein-complex assay
Chain of Cyclin-dependent kinase 1/cyclin B1 (P06493 whole entry): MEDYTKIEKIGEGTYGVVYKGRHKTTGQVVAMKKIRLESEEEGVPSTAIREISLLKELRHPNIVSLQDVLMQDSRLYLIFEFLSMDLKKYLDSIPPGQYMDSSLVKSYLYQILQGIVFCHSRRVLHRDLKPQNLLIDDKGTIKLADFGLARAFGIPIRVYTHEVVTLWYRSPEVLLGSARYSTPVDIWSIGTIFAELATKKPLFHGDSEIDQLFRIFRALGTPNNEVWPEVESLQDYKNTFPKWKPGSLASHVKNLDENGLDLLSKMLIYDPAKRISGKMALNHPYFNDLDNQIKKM
Chain of Cyclin-dependent kinase 1/cyclin B1 (P14635 whole entry, further chain): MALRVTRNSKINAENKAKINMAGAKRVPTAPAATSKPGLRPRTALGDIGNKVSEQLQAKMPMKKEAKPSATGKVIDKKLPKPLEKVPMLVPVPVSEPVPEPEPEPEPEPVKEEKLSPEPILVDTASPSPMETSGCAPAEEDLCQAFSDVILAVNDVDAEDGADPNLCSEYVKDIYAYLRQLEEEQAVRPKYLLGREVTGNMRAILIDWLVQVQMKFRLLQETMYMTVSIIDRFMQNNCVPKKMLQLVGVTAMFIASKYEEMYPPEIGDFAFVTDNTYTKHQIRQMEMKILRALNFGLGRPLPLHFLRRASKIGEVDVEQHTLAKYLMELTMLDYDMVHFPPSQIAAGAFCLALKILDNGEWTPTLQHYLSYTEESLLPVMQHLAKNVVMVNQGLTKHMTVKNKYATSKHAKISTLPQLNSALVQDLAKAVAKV

[2] = target: T1, Cyclin-dependent kinase 1/cyclin B1 (Homo sapiens) (UniProt P06493+P14635); test: Inhibition of CDK1/cyclin B at 30 uM; type: protein-complex assay
T1 sequence (P06493 whole entry, looked up): as the sequence (P06493 whole entry) above
T1 sequence (P14635 whole entry, looked up): as the sequence (P14635 whole entry, further chain) above

[3] = target: T1, Cyclin-dependent kinase 1/cyclin B1 (Homo sapiens); test: Inhibition of CDK1/cyclin B at 100 uM; type: protein-complex assay
Procedure, shortened: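 CDK1/cyclin B complex activity measured in vitro with the MESACUP cdc2 kinase assay kit. Compounds were tested at 100 µM. Activity was expressed as % CDK1 activity relative to untreated control samples, as mean ± SEM, with statistical comparison against control (P < 0.05, P < 0.001).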

[4] = Inhibition of CDK1/cyclin A at 50 uM
[5] = Inhibition of CDK1/cyclin E at 50 uM
[6] = target: Epidermal growth factor receptor (Homo sapiens) (UniProt P00533); test: Inhibition of EGFR upto 50 uM
Chain of Epidermal growth factor receptor (Homo sapiens) (P00533 whole entry): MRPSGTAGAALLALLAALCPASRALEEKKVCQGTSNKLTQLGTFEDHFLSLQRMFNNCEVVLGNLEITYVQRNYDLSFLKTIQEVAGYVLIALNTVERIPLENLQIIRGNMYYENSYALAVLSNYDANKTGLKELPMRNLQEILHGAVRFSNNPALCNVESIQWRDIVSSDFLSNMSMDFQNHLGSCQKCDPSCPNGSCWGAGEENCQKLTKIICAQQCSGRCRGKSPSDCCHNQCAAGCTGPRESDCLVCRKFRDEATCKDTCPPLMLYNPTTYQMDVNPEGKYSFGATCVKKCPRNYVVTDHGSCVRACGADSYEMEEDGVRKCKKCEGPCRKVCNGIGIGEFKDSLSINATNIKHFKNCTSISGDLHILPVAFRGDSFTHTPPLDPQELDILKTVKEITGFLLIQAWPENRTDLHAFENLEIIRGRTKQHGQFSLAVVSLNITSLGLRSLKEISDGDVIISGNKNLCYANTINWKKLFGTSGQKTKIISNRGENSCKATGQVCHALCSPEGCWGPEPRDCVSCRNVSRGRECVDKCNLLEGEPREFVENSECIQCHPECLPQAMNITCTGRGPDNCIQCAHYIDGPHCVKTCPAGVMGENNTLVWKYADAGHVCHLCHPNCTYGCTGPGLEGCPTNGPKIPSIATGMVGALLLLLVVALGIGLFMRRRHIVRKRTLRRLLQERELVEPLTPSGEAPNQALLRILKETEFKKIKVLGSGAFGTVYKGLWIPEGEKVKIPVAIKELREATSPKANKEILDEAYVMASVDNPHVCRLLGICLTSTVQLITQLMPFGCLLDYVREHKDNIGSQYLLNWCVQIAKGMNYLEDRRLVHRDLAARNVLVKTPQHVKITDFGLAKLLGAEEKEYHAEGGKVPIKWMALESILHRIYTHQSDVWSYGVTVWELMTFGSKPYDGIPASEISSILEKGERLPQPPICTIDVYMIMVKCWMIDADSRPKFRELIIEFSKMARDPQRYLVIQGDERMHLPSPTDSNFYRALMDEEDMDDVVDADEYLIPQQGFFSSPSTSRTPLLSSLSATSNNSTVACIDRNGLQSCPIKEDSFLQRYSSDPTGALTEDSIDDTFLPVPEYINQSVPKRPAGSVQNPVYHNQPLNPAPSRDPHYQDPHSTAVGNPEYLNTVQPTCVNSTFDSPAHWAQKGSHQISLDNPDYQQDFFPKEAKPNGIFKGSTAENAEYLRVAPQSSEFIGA

[7] = Inhibition of IGFR upto 50 uM
[8] = Inhibition of FGFR upto 50 uM
[9] = target: Vascular endothelial growth factor receptor 2 (Homo sapiens) (UniProt P35968); test: Inhibition of KDR upto 50 uM
Chain of Vascular endothelial growth factor receptor 2 (Homo sapiens) (P35968 whole entry): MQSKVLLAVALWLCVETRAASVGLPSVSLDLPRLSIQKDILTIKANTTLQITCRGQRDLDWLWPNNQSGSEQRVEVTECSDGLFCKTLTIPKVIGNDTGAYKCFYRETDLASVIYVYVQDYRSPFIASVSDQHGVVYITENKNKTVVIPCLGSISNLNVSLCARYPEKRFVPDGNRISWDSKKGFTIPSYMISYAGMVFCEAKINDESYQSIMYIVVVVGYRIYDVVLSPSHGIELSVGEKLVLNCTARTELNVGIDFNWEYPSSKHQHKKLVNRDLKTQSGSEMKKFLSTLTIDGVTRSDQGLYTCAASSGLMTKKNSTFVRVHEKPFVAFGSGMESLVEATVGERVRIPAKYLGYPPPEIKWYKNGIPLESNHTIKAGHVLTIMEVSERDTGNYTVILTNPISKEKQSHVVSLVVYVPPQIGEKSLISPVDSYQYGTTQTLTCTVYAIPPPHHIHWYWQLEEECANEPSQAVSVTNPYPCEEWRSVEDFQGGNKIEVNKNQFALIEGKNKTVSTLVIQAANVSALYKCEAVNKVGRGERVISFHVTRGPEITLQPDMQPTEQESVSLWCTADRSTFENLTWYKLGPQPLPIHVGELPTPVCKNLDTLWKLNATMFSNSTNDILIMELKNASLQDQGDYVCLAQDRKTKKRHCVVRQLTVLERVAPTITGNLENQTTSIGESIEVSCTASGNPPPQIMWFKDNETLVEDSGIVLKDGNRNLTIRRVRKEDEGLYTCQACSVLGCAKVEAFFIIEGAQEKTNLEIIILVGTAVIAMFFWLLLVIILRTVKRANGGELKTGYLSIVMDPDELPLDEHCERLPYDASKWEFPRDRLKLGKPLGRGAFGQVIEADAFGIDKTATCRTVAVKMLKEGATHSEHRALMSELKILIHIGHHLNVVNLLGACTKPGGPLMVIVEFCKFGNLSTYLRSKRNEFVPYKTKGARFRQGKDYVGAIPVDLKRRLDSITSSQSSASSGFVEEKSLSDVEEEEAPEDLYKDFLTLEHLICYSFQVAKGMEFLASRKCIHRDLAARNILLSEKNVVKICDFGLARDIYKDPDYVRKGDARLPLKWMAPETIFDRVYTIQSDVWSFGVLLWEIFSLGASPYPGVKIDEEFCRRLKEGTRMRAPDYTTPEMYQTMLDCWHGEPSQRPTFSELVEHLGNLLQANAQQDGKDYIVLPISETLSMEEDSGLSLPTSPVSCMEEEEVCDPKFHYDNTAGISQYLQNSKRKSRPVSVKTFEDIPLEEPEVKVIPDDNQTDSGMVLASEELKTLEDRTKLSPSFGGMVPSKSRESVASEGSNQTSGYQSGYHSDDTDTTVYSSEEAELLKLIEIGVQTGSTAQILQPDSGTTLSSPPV

[10] = target: Vascular endothelial growth factor receptor 3 (Homo sapiens) (UniProt P35916); test: Inhibition of Flt4 upto 50 uM
Chain of Vascular endothelial growth factor receptor 3 (Homo sapiens) (P35916 whole entry): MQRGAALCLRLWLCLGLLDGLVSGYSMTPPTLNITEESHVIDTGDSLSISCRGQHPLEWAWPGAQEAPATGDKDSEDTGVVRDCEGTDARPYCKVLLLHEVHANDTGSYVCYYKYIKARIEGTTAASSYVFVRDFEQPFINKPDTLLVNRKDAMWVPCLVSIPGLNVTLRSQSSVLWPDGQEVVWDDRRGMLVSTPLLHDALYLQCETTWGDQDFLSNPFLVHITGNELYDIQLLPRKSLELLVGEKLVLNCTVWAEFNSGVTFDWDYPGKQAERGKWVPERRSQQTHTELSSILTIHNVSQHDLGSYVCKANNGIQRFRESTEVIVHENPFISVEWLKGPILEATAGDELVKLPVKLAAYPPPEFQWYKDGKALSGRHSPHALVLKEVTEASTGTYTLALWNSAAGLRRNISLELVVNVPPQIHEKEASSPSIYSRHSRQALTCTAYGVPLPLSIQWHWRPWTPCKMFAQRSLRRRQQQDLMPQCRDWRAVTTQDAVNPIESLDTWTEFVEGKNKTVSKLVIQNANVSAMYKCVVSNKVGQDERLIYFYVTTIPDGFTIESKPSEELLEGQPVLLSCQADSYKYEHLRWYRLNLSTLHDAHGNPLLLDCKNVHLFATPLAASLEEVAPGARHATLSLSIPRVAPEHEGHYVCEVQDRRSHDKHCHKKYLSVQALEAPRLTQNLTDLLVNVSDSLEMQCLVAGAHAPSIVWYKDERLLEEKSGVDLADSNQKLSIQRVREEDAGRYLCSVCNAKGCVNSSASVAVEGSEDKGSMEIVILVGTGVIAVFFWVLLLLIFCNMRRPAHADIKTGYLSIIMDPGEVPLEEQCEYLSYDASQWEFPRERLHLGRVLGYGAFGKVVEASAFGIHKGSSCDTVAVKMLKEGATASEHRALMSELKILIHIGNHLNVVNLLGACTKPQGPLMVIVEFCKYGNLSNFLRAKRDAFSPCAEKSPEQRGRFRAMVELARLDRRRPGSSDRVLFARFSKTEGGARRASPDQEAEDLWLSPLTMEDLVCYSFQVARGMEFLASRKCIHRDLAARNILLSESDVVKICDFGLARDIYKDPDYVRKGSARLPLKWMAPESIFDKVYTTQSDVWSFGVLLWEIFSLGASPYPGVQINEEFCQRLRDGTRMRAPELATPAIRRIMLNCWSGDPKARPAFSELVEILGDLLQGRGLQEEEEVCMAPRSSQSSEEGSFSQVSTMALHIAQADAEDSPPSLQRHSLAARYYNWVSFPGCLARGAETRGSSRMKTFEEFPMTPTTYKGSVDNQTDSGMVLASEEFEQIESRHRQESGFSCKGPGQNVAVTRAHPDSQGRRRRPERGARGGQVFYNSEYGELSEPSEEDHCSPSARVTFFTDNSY

[11] = target: Angiopoietin-1 receptor (Homo sapiens) (UniProt Q02763); test: Inhibition of Tie2 upto 50 uM

Structure (SMILES): CCOC(=O)c1cc2ccc3c4ccc(Cl)cc4[nH]c3c2[nH]1
pIC50 [1]: < 4.00

Structure (SMILES): CCOC(=O)c1cc2ccc3c4ccccc4[nH]c3c2[nH]1
pIC50 [1]: < 4.00

Structure (SMILES): CCOC(=O)c1cc2ccc3c4cc(C)ccc4[nH]c3c2[nH]1
pIC50 [1]: < 4.00

Structure (SMILES): CCOC(=O)c1cc2ccc3c4cc(Cl)ccc4[nH]c3c2[nH]1
pIC50 [1]: < 4.00

Results, then the compound that gave them:

pIC50 [1]: < 4.00
Structure (SMILES): CCOC(=O)c1cc2ccc3c([nH]c4cccc(Cl)c43)c2[nH]1

pIC50 [1]: < 4.00
Structure (SMILES): CCOC(=O)c1cc2ccc3c4cc(OC)ccc4[nH]c3c2[nH]1

pIC50 [1]: 4.82
inhibition [2]: 50%
inhibition [3]: 90%
Activity [4]: inactive
Activity [5]: inactive
Activity [6]: inactive
Activity [7]: inactive
Activity [8]: inactive
Activity [9]: inactive
Activity [10]: inactive
Activity [11]: inactive
Structure (SMILES): CCOC(=O)c1cc2ccc3c4cccc(Cl)c4[nH]c3c2[nH]1
